# Source: ChEMBL document CHEMBL5705890, “Antitumor activity of an allosteric inhibitor of centromere-associated protein-E” (Proc Natl Acad Sci U S A, 2010)
# Legend:
# [1] = system: ES-2; experiment: Anticancer activity against human ES2 cells assessed as cell growth inhibition measured after 72 hrs by DAPI staining based analysis; format: functional
# Method in brief: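 Cells seeded, DAPI-stained DNA content of fixed cells read by imaging 24 h after seeding (T0), and again after a further 72 h exposure to a range of drug concentrations (T72). T72 values were normalized to T0. Curve fits gave the concentration producing 50% growth inhibition relative to T0 and Ymax (GI50).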
# [2] = system: NCI-N87; experiment: Anticancer activity against human NCI-N87 cells assessed as cell growth inhibition measured after 72 hrs by DAPI staining based analysis; format: functional
# [3] = system: SW872; experiment: Anticancer activity against human SW872 cells assessed as cell doubling measured for 72 hrs by DAPI staining based analysis; format: functional
# [4] = Toxicity in mouse xenografted with human COLO 205 cells at 500 mg/kg, ip administered three doses daily on 2 consecutive weeks; format: organism-based; conditions: in vivo, 336 h, time 2 weeks
structure (smiles),measurement,setting,value
CC(C)Oc1ccc(C(=O)N[C@H](CNC(=O)CN(C)C)Cc2ccc(-c3cn4cccc([C@H](C)O)c4n3)cc2)cc1Cl [GSK-923295A],GI50,[1],30 nM
same,GI50,[2],29 nM
same,Activity,[3],2.43
same,Activity,[4],Non-Toxic
